Columns and labels:
Plasmodium falciparum [1] = experiment: Inhibition of Plasmodium falciparum PFT at 50 nM
Plasmodium falciparum [2] = experiment: Inhibition of Plasmodium falciparum PFT at 5 nM
Plasmodium falciparum [3] = experiment: Antimalarial activity in Plasmodium falciparum 3D7 infected erythrocytes as [3H]hypoxanthine uptake; type: functional; conditions: 3D7, 72 h, read-out: ED50 (the source's name)
Outline: (§1)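 Parasites kept per Trager–Jensen in RPMI-1640 with 2 mM L-glutamine, 25 mM HEPES, 33 mM NaHCO3, gentamicin, 20% heat-inactivated human A+ plasma. Compound in DMSO added to culture at 0.5% parasitemia and hematocrit; 37 °C, 5% CO2/5% O2/90% N2, 48 h. [8-3H]hypoxanthine (0.3 µCi) added for a further 24 h, then harvested and scintillation-counted. Uninfected-RBC background subtracted; DMSO vehicle taken as 100% growth. ED50 by linear regression.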

Plasmodium falciparum [4] = experiment: Antimalarial activity in Plasmodium falciparum K1 infected erythrocytes by [3H]hypoxanthine uptake; type: functional; conditions: K1, 72 h, read-out: ED50 (the source's name); outline: as §1
[5] = Inhibition of Plasmodium falciparum PFT
[6] = Selectivity for Plasmodium falciparum PFT over rat PFT
[7] = Inhibition of rat PFT by scintillation proximity assay

| Structure (SMILES) | inhibition (Plasmodium falciparum [1]) | inhibition (Plasmodium falciparum [2]) | EC50 (Plasmodium falciparum [3]) | EC50 (Plasmodium falciparum [4]) | IC50 [5] | Selectivity ratio [6] | IC50 [7] |
| --- | --- | --- | --- | --- | --- | --- | --- |
| Cc1ccccc1CN(CCCN(Cc1cncn1C)c1ccc(C#N)cc1)S(=O)(=O)c1cn(C)cn1 | 76% | 24% |  |  |  |  |  |
| Cn1cnc(S(=O)(=O)N(Cc2ccsc2)[C@@H]2CCC[C@@H]2N(Cc2cncn2C)c2ccc(C#N)cc2)c1 (racemic) | 9% | 0% | > 5000 nM | 4200 nM |  |  |  |
| Cn1cnc(S(=O)(=O)N(CCCN(Cc2cncn2C)c2ccc(C#N)cc2)CC2CCN(C(=O)OC(C)(C)C)CC2)c1 | 94% | 73% |  |  | 1 nM |  |  |
| Cn1cnc(S(=O)(=O)N(Cc2ccccc2)[C@@H]2CC[C@@H](N(Cc3cncn3C)c3ccc(C#N)cc3)C2)c1 (racemic) | 93% | 65% | 340 nM | 145 nM |  |  |  |
| Cn1cnc(S(=O)(=O)N(CCN(Cc2cncn2C)c2ccc(C#N)cc2)CC2CCN(C(=O)OC(C)(C)C)CC2)c1 | 96% | 81% |  |  |  | 117 | 140 nM |
| Cn1cnc(S(=O)(=O)N(CCCN(Cc2cncn2C)c2ccc(C#N)cc2)CC2CCN(c3ncccn3)CC2)c1 | 93% | 62% |  |  |  |  |  |
| Cn1cnc(S(=O)(=O)N(CC2CCN(c3ncccn3)CC2)[C@H]2CCC[C@@H]2N(Cc2cncn2C)c2ccc(C#N)cc2)c1 (racemic) | 28% | 12% | 2600 nM | 750 nM |  |  |  |
| Cn1cnc(S(=O)(=O)N(Cc2ccsc2)[C@H]2CCC[C@@H]2N(Cc2cncn2C)c2ccc(C#N)cc2)c1 (racemic) | 57% | 11% | 2700 nM | 2700 nM |  |  |  |
| Cn1cnc(S(=O)(=O)N(Cc2ccccc2)[C@H]2CC[C@H](N(Cc3cncn3C)c3ccc(C#N)cc3)CC2)c1 | 73% |  |  |  |  |  |  |
| Cn1cnc(S(=O)(=O)N(CCN(Cc2cncn2C)c2ccc(C#N)cc2)Cc2ccccc2)c1 | 98% | 86% |  |  |  |  |  |
| Cn1cnc(S(=O)(=O)N(CC2CCN(C(=O)OC(C)(C)C)CC2)CC(C)(C)N(Cc2cncn2C)c2ccc(C#N)cc2)c1 | 87% |  |  |  | 1.1 nM | 136 | 150 nM |
| Cn1cnc(S(=O)(=O)N(Cc2ccccc2)[C@H]2CC[C@@H](N(Cc3cncn3C)c3ccc(C#N)cc3)C2)c1 (racemic) | 40% | 4% | 700 nM |  |  |  |  |
| Cc1ccccc1CN([C@H]1CCC[C@@H]1N(Cc1cncn1C)c1ccc(C#N)cc1)S(=O)(=O)c1cn(C)cn1 (racemic) | 35% | 12% | 3000 nM | 3200 nM |  |  |  |
| Cn1cnc(S(=O)(=O)N(Cc2ccccc2)CC(C)(C)N(Cc2cncn2C)c2ccc(C#N)cc2)c1 | 100% | 88% |  |  |  |  |  |
| Cn1cnc(S(=O)(=O)N(Cc2ccccc2)[C@H]2CCC[C@@H]2N(Cc2cncn2C)c2ccc(C#N)cc2)c1 (racemic) | 42% | 20% | 3100 nM | 2350 nM |  |  |  |
| Cn1cnc(S(=O)(=O)N(CC2CCN(c3ncccn3)CC2)[C@H]2CC[C@@H](N(Cc3cncn3C)c3ccc(C#N)cc3)C2)c1 (racemic) | 6% |  | 600 nM | 720 nM |  |  |  |
| Cn1cnc(S(=O)(=O)N(Cc2ccccc2)[C@@H]2CCC[C@@H]2N(Cc2cncn2C)c2ccc(C#N)cc2)c1 (racemic) | 0% | 0% | > 5000 nM |  |  |  |  |
| Cn1cnc(S(=O)(=O)N(Cc2ccsc2)CC(C)(C)N(Cc2cncn2C)c2ccc(C#N)cc2)c1 | 70% |  | 2450 nM |  |  |  |  |
| Cc1ccccc1CN([C@H]1CC[C@@H](N(Cc2cncn2C)c2ccc(C#N)cc2)C1)S(=O)(=O)c1cn(C)cn1 (racemic) | 24% |  | 2400 nM | 2600 nM |  |  |  |
| Cn1cnc(S(=O)(=O)N(CC2CCN(c3ncccn3)CC2)[C@@H]2CCC[C@@H]2N(Cc2cncn2C)c2ccc(C#N)cc2)c1 (racemic) | 0% | 10% | 3000 nM | 2500 nM |  |  |  |

| Structure (SMILES) | inhibition (Plasmodium falciparum [1]) | inhibition (Plasmodium falciparum [2]) | EC50 (Plasmodium falciparum [3]) | EC50 (Plasmodium falciparum [4]) | IC50 [5] | Selectivity ratio [6] | IC50 [7] |
| --- | --- | --- | --- | --- | --- | --- | --- |
| Cn1cnc(S(=O)(=O)N(CC2CCN(c3ncccn3)CC2)[C@@H]2CC[C@@H](N(Cc3cncn3C)c3ccc(C#N)cc3)C2)c1 (racemic) | 38% |  | 2600 nM | 1500 nM |  |  |  |
| Cn1cnc(S(=O)(=O)N(CC2CCN(C(=O)OC(C)(C)C)CC2)[C@@H]2CCC[C@@H]2N(Cc2cncn2C)c2ccc(C#N)cc2)c1 (racemic) | 2% | 3% |  | 1250 nM | 350 nM | > 2.9 | > 1000 nM |
| Cn1cnc(S(=O)(=O)N(CC2CCN(C(=O)OC(C)(C)C)CC2)[C@H]2CC[C@H](N(Cc3cncn3C)c3ccc(C#N)cc3)CC2)c1 | 0% |  |  | 1200 nM |  |  |  |
| Cn1cnc(S(=O)(=O)N(CC2CCN(C(=O)OC(C)(C)C)CC2)[C@@H]2CC[C@@H](N(Cc3cncn3C)c3ccc(C#N)cc3)C2)c1 (racemic) | 97% | 86% | 310 nM |  | 3.1 nM |  |  |
| Cc1ccccc1CN(CC(C)(C)N(Cc1cncn1C)c1ccc(C#N)cc1)S(=O)(=O)c1cn(C)cn1 | 98% | 91% |  |  |  |  |  |
| Cn1cnc(S(=O)(=O)N(CC2CCN(C(=O)OC(C)(C)C)CC2)[C@H]2CCC[C@@H]2N(Cc2cncn2C)c2ccc(C#N)cc2)c1 (racemic) | 82% | 41% | 2650 nM |  | 10 nM | > 100 | > 1000 nM |
| Cn1cnc(S(=O)(=O)N(Cc2ccsc2)[C@H]2CC[C@@H](N(Cc3cncn3C)c3ccc(C#N)cc3)C2)c1 (racemic) | 15% |  | 2400 nM | 2500 nM |  |  |  |
| Cn1cnc(S(=O)(=O)N(CCCN(Cc2cncn2C)c2ccc(C#N)cc2)Cc2ccccc2)c1 | 71% | 16% |  | 2650 nM |  |  |  |
| Cn1cnc(S(=O)(=O)N(CC2CCN(C(=O)OC(C)(C)C)CC2)[C@H]2CC[C@@H](N(Cc3cncn3C)c3ccc(C#N)cc3)C2)c1 (racemic) | 83% | 33% | 300 nM | 125 nM |  |  |  |
| Cn1cnc(S(=O)(=O)N(CCCN(Cc2cncn2C)c2ccc(C#N)cc2)Cc2ccsc2)c1 | 73% | 18% |  |  |  |  |  |
| Cn1cnc(S(=O)(=O)N(CCN(Cc2cncn2C)c2ccc(C#N)cc2)Cc2ccsc2)c1 | 100% | 91% | 150 nM | 240 nM |  |  |  |
| Cn1cnc(S(=O)(=O)N(Cc2ccccc2)[C@H]2CC[C@@H](N(Cc3cncn3C)c3ccc(C#N)cc3)CC2)c1 | 23% |  |  | 2750 nM |  |  |  |
| Cn1cnc(S(=O)(=O)N(CCN(Cc2cncn2C)c2ccc(C#N)cc2)CC2CCN(c3ncccn3)CC2)c1 | 96% | 74% |  |  |  |  |  |
| Cc1ccccc1CN([C@@H]1CC[C@@H](N(Cc2cncn2C)c2ccc(C#N)cc2)C1)S(=O)(=O)c1cn(C)cn1 (racemic) | 33% |  | 2400 nM | 2200 nM |  |  |  |
| Cn1cnc(S(=O)(=O)N(CC2CCN(c3ncccn3)CC2)CC(C)(C)N(Cc2cncn2C)c2ccc(C#N)cc2)c1 | 100% | 93% |  |  |  |  |  |
| Cn1cnc(S(=O)(=O)N(CC2CCN(C(=O)OC(C)(C)C)CC2)[C@H]2CC[C@@H](N(Cc3cncn3C)c3ccc(C#N)cc3)CC2)c1 | 0% |  |  | 650 nM |  |  |  |
| Cn1cnc(S(=O)(=O)N(Cc2ccsc2)[C@@H]2CC[C@@H](N(Cc3cncn3C)c3ccc(C#N)cc3)C2)c1 (racemic) | 56% |  | 1500 nM | 1200 nM |  |  |  |
| Cc1ccccc1CN(CCN(Cc1cncn1C)c1ccc(C#N)cc1)S(=O)(=O)c1cn(C)cn1 | 99% | 95% |  |  |  |  |  |
| Cc1ccccc1CN([C@@H]1CCC[C@@H]1N(Cc1cncn1C)c1ccc(C#N)cc1)S(=O)(=O)c1cn(C)cn1 (racemic) | 17% | 16% | 2800 nM | 2800 nM |  |  |  |

From ChEMBL document CHEMBL1157352, “Potent, Plasmodium-selective farnesyltransferase inhibitors that arrest the growth of malaria parasites: structure-activity relationships of ethylenediamine-analogue scaffolds and homology model validation” (J Med Chem, 2008)
